The values that follow come from ChEMBL document CHEMBL1128317, “Phenoxypropylamines: a new series of squalene synthase inhibitors” (J Med Chem, 1995).

Structures are written as SMILES. pIC50: −log10 of the molar value. A value given as a limit tells only on which side of the number the result lay.

The target of the experiment is T1, Squalene synthase (Rattus norvegicus, UniProt Q02769).
T1 sequence (Q02769 whole entry): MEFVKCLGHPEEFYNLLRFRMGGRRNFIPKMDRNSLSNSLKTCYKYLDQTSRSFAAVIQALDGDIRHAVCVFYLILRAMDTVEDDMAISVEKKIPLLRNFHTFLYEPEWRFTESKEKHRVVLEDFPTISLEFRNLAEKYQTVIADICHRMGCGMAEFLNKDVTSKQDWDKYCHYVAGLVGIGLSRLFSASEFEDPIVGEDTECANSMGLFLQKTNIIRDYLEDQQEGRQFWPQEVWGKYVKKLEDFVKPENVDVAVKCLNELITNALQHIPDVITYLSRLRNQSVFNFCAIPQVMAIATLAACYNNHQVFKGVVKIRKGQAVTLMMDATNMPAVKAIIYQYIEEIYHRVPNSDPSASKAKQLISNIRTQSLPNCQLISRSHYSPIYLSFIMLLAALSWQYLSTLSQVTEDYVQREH
In words: Inhibition of rat microsomal squalene synthase. The gist of the method: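 Rat liver microsomal protein (20 μg) incubated at 37 °C in 50 mM potassium phosphate with 4.95 mM MgCl2, 9.9 mM KF and 0.9 mM NADPH. 1-[3H]farnesyl pyrophosphate was added to 20 μM final, and the reaction was stopped after 15 min with 4% KOH. Labeled squalene was isolated on a C18 column. IC50 was derived from % inhibition versus controls (duplicates per concentration, 6–8 controls).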

As usually defined, the pIC50 is −log10 of the IC50, conventionally taken in molar units. A lower pIC50 goes with a large IC50. For the compound `CCOC(=O)c1ccc(OCC(O)CNC(C)C)cc1` (stereo not given), the pIC50 is 5.85.

On to `CCC(=O)Nc1ccc(OCCCNC(C)C)c(Cc2ccccc2)c1`, for which the pIC50 is 9.22.

Turning to `C=CCc1cc(C(=O)CCC)ccc1OCC(O)CNC(C)C` (stereo not given), the pIC50 is 8.35.

`C=CCc1cc(OCCCC)ccc1OCCCNC(C)C` gave a negative logarithm of the IC50 (pIC50) of 9.22.

For `CC(C)NCCCOc1cccc(-c2ccccc2)c1`, the pIC50 was 6.22.

For the compound `CC(C)=CCC/C(C)=C/c1ccccc1OCCCN(C)C(C)C`, the negative logarithm of the IC50 (pIC50) is less than 5.60.

`CC(C)=CCC/C(C)=C/CC/C(C)=C/CCOP(=O)(O)C(=O)O` had a negative-log IC50 (pIC50) of 4.52.

In the case of `CCC(=O)Oc1ccc(OCCCNC(C)C)cc1`, the pIC50 is 8.52. This pIC50 is 4.00 log units higher than that of the compound before.

Compound `CC(C)NCCCOc1ccc(-c2ccccc2)cc1` had a pIC50 of 6.77. Against the preceding compound, the pIC50 is 1.75 log units lower.

As to `CCCCOc1ccc(OCC(CNC(C)C)OC)cc1` (stereo not given), the pIC50 is 5.48.

The compound `C=CCc1ccccc1OCCCNC(C)C` gave a pIC50 of 7.25.

`C=CCc1ccccc1OCC(O)CNC(C)C` (stereo not given) [ALPRENOLOL]: the pIC50 is 5.38.

For `CC(C)NCCCOc1ccc(-c2cccnc2)cc1`, the pIC50 was less than 5.60.

Compound `C=CCc1cc(-c2ccccc2)ccc1OCCCNC(C)C` had a pIC50 of 11.40.

For the compound `C=CCc1cc(NC(=O)CC)ccc1OCCCNC(C)C`, the negative logarithm of the IC50 (pIC50) was 8.30.

`C=CCc1cc(NC(C)=O)ccc1OCCCNC(C)C` had a pIC50 of 7.19. This pIC50 is 1.11 log units lower than that of the compound before.

For `CCCCOc1ccc(OCCCNC(C)C)cc1`, the pIC50 is 7.25. The pIC50 values of the last two compounds are within 0.2 log units of each other.

`C=CCc1cc(N)ccc1OCCCNC(C)C` gave a pIC50 of 6.60.

For the compound `C=CCc1cc(C(=O)CCC)ccc1OCCCNC(C)C`, the negative-log IC50 (pIC50) is 9.00.

Compound `CC(C)NCCCOc1ccccc1Cc1ccccc1` had a pIC50 of 7.92.

`CC(C)NCC(O)COc1ccccc1Cc1ccccc1` (stereo not given) showed a negative logarithm of the IC50 (pIC50) of 5.06.

`CC(=O)Nc1ccc(OCCCNC(C)C)cc1` had a pIC50 of less than 5.60.

Take `CC(C)NCC(O)COc1ccc(-c2ccccc2)cc1` (stereo not given): the negative-log IC50 (pIC50) was 5.52.

As for `CCC(=O)Nc1ccc(OCC(O)CNC(C)C)c(Cc2ccccc2)c1` (stereo not given), the negative logarithm of the IC50 (pIC50) is 6.05.

Compound `C=CCc1cc(C(=O)OCC)ccc1OCCCNC(C)C` gave a pIC50 of 10.30. This pIC50 lies 4.25 log units higher than the previous one.
